Key:
[1] = (§1) AUC (0 to 8 hrs) in mouse at 1 mg/kg, po administered via cassette dose by LC-MS/MS analysis; type: ADME, organism-based; parameters: time < 8 hr, dose 1 mg/kg, route oral; conditions: in vivo
Procedure, shortened: (§2)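 Cassette oral dosing of mice at 1 mg/kg. Blood was sampled after dosing and centrifuged to give plasma. Plasma was deproteinized with acetonitrile containing internal standard, centrifuged, diluted with LC mobile phase and centrifuged again for analysis. Values are means of three determinations.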

[2] = Oral bioavailability in mouse at 1 mg/kg administered via cassette dose by LC-MS/MS analysis; type: ADME, organism-based; conditions: in vivo; procedure, shortened: as §2
Mus musculus [3] = test: as §1; type: ADME, organism-based; parameters: time < 8 hr, dose 1 mg/kg, route oral; conditions: in vivo, 8 h; procedure, shortened: as §2
[4] = Cmax in Balb/c mouse at 3 mg/kg, po; type: ADME, organism-based; parameters: dose 3 mg/kg, route oral; conditions: in vivo
Procedure, shortened: (§3)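 Male Balb/c mice, 7 weeks old, received intradermal ear injection of recombinant mouse IL-23 (500 ng/10 μL PBS) under isoflurane. Compound was suspended in 0.5% methylcellulose and given orally at 3, 10 or 30 mg/kg, 30 min before and 8 h after IL-23. Plasma concentration was measured in parallel with the PD assay, giving Cmax and […].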

[5] = AUC (0 to 24 hrs) in Balb/c mouse at 10 mg/kg, po; type: ADME, organism-based; parameters: time < 24 hr, dose 10 mg/kg, route oral; conditions: in vivo
Procedure, shortened: (§4)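 Male Balb/c mice, 7 weeks old, received 3, 10 or 30 mg/kg orally as a suspension in 0.5% methylcellulose. Dosing was 30 min before and 8 h after intradermal ear injection of recombinant mouse IL-23 (500 ng in 10 μL PBS). Plasma drug levels were measured alongside this PD study, and AUC was taken over 0–24 h.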

[6] = Cmax in Balb/c mouse at 10 mg/kg, po; type: ADME, organism-based; parameters: dose 10 mg/kg, route oral; conditions: in vivo; procedure, shortened: as §3
[7] = AUC (0 to 24 hrs) in Balb/c mouse at 30 mg/kg, po; type: ADME, organism-based; parameters: time < 24 hr, dose 30 mg/kg, route oral; conditions: in vivo; procedure, shortened: as §4
[8] = Cmax in Balb/c mouse at 30 mg/kg, po; type: ADME, organism-based; parameters: dose 30 mg/kg, route oral; conditions: in vivo; procedure, shortened: as §3
Mus musculus [9] = species on record: Mus musculus; test: animal or person; conditions: Balb/c, po
[10] = AUC (0 to 24 hrs) in Balb/c mouse at 3 mg/kg, po; type: ADME, organism-based; parameters: dose 3 mg/kg, time < 24 hr, route oral; conditions: in vivo; procedure, shortened: as §4
Mus musculus [11] = test: Drug uptake in po dosed Balb/c mouse; type: ADME, organism-based; conditions: in vivo; procedure, shortened: as §3
Mus musculus [12] = test: Effect on IFNgamma expression in po dosed Balb/c mouse measured after 24 hrs by qRT-PCR analysis; type: ADME, organism-based; conditions: in vivo

SMILES | AUC(0-t) at 8 h [1] [ng·h/mL] | bioavailability [2] [%] | other results
COc1ccc2c(c1)CCN(C(=O)CCCCC(=O)O)[C@H]2C(=O)Nc1cc(F)c([Si](C)(C)C)c(F)c1 | 1030 | 84 | –
COc1ccc2c(c1)CCN(C(=O)/C=C/C(=O)O)[C@H]2C(=O)Nc1cc(F)c([Si](C)(C)C)c(F)c1 | 619 | 51 | –
COc1ccc2c(c1)CCN(C(=O)CCC(=O)O)[C@H]2C(=O)Nc1cc(F)c([Si](C)(C)C)c(F)c1 | 2500 | 51 | –
COc1ccc2c(c1)CCN(C(=O)CC(C)(O)CC(=O)O)[C@H]2C(=O)Nc1cc(F)c([Si](C)(C)C)c(F)c1 (stereo not given in full) | 159 | 34 | –
COc1ccc([C@H](C(=O)Nc2cc(F)c([Si](C)(C)C)c(F)c2)N(C)C(=O)c2cc(O)no2)cc1 | – | 18 | AUC (Mus musculus [3]): 374 ng·h/mL
COc1ccc2c(c1)CCN(C(=O)CC1SC(=O)NC1=O)[C@H]2C(=O)Nc1cc(F)c([Si](C)(C)C)c(F)c1 (stereo not given in full) | 120 | 13 | –
COc1ccc2c(c1)CCN(C(=O)CCCC(N)=O)[C@H]2C(=O)Nc1cc(F)c([Si](C)(C)C)c(F)c1 | 92 | 14 | –
COc1ccc2c(c1)CCN(C(=O)CC(C)(C)CC(=O)O)[C@H]2C(=O)Nc1cc(F)c([Si](C)(C)C)c(F)c1 | 2270 | 40 | –
COc1ccc2c(c1)CCN(C(=O)CCCC(=O)O)[C@H]2C(=O)Nc1cc(F)c([Si](C)(C)C)c(F)c1 | 6890 | 94 | Cmax [4]: 1630 ng/mL; AUC(0-t) at 24 h [5]: 48000 ng·h/mL; Cmax [6]: 7720 ng/mL; AUC(0-t) at 24 h [7]: 159000 ng·h/mL; Cmax [8]: 19000 ng/mL; ED50 (Mus musculus [9]): 2.8 mg/kg; AUC(0-t) at 24 h [10]: 10700 ng·h/mL; Drug uptake (Mus musculus [11]): Dose-dependent effect; Activity (Mus musculus [12]): Non-Toxic
COc1ccc([C@H](C(=O)Nc2cc(F)c([Si](C)(C)C)c(F)c2)N(C)C(=O)CCC(=O)O)cc1 | 162 | 8.5 | –
COc1ccc2c(c1)CCN(C(=O)c1cc(O)no1)[C@H]2C(=O)Nc1cc(F)c([Si](C)(C)C)c(F)c1 | 200 | 11 | –
COc1ccc2c(c1)OCCN(C(=O)c1cc(O)no1)[C@H]2C(=O)Nc1cc(F)c([Si](C)(C)C)c(F)c1 | 29.5 | 9 | –
COc1ccc2c(c1)CCN(C(=O)CC(C)CC(=O)O)[C@H]2C(=O)Nc1cc(F)c([Si](C)(C)C)c(F)c1 (stereo not given in full) | 2500 | 65 | –

From ChEMBL document CHEMBL4177746, “Discovery of orally efficacious RORγt inverse agonists. Part 2: Design, synthesis, and biological evaluation of novel tetrahydroisoquinoline derivatives” (Bioorg Med Chem, 2018)
